Assay outcomes (PubChem BioAssay)
CHRM5 PAM – human M5 muscarinic receptor positive allosteric modulators, primary screen, CHO-K1 cells, Fluo-8 calcium fluorescence; activation, % at 3 µM; AID 624038, 2012; CHO-K1 hM5, ACh EC20 PAM; 0% = ACh EC20, 100% = ACh EC100; 360,000 tested, 0.3% active; Muscarinic acetylcholine receptor M5 (Homo sapiens), P08912;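 active = activation above the run cutoff, the mean activation of all test compounds plus 3 SD, cut at about 18% in these data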
Target sequence (P08912 whole entry, looked up): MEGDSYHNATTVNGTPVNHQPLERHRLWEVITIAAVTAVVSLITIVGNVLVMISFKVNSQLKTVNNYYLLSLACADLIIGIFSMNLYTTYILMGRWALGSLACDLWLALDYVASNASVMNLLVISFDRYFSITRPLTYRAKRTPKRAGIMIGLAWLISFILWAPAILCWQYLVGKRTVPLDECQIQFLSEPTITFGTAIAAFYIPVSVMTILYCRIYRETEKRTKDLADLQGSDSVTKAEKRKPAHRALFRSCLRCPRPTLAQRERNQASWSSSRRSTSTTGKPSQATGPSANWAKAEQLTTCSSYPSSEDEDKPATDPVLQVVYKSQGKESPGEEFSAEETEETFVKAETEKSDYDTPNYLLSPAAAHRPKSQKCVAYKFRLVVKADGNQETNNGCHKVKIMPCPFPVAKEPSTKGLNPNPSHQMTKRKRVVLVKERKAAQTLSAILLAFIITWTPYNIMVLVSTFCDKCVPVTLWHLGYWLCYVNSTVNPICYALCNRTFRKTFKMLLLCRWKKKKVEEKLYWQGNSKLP
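Assay system: CHO-K1 hM5 cells / Incubation: Fluo-8 loading 80 min at 37 °C plus 30 min room temperature / Technique: Fluo-8 calcium dye fluorescence, kinetic read / Repeats: single replicate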
M4 antag – human M4 muscarinic receptor antagonists, primary screen, CHO cells, Fluo-8 calcium fluorescence | Muscarinic acetylcholine receptor M4 (Homo sapiens), P08173 | CHO-hM4 cells, ACh EC80 | inhibition, % at 3 µM | 360,000 tested, 0.73% active | AID 624125, 2012;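 active = inhibition above its plate's cutoff, the mean inhibition of sample wells plus 3 SD, cut at about 27% in these data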
M4 PAM – human M4 muscarinic receptor positive allosteric modulators, primary screen, CHO-K1 cells, Fluo-8 calcium fluorescence. activation, % at 3 µM. 360,000 tested, 0.4% active. AID 624126, 2012. CHO-K1 hM4/Gqi5, ACh EC20; 0% = ACh EC20, 100% = maximal ACh. Muscarinic acetylcholine receptor M4 (Homo sapiens), P08173;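 active = activation above its plate's cutoff, the mean activation of sample wells plus 3 SD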
CHRM5 agonist – human M5 muscarinic receptor agonists, primary screen, CHO-K1 cells, Fluo-8 calcium fluorescence; Muscarinic acetylcholine receptor M5 (Homo sapiens), P08912; CHO-K1 hM5 cells; 0% DMSO wells, 100% maximal acetylcholine response; activation, % at 3 µM; 360,000 tested, 0.19% active;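 active = activation above the run's mean over test compounds plus 3 SD, cut at about 23% in these data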;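 note: signal is peak over basal fluorescence ratio across the kinetic read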
M5 antag – human M5 muscarinic receptor antagonists, primary screen, CHO cells, Fluo-8 calcium fluorescence; Muscarinic acetylcholine receptor M5 (Homo sapiens), P08912; CHO-hM5 cells, ACh EC80; inhibition, % at 3 µM; 360,000 tested, 0.59% active; AID 624040, 2012;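 active = inhibition above a per-plate cutoff, the mean of that plate's test compounds plus 3 SD, cut at about 27% in these data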
M4 ag – human M4 muscarinic receptor agonists, primary screen, CHO-K1 cells, Fluo-8 calcium fluorescence; Muscarinic acetylcholine receptor M4 (Homo sapiens), P08173; CHO-K1 hM4/Gqi5; vehicle 0%, full acetylcholine response 100%; activation, % at 3 µM; 360,000 tested, 0.14% active; AID 624127, 2012;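 active = activation above the run mean over all test wells plus 3 SD, cut at about 32% in these data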;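 note: peak over basal fluorescence ratio per well then scaled between controls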
Numbers stand for hits; - = inactive. Rows were chosen to be rich in hits. Some 1.8% of all compounds tested hit in one or more screens of this group.

SMILES	CHRM5 PAM	M4 antag	M4 PAM	CHRM5 agonist	M5 antag	M4 ag
CC(C)(C)c1ccccc1OCCN1CCCC1	-	32	-	-	-	-
O=S(=O)(Nc1cc(Sc2ncn[nH]2)c(O)c2ccccc12)c1ccccc1	-	-	-	-	28.4	-
CN(CC(=O)NCCc1ccc(S(N)(=O)=O)cc1)CC(=O)Nc1ccc(Cl)c(C(F)(F)F)c1	-	-	23.5	-	-	-
O=C1C=CC2(O[C@H](c3ccccc3)[C@@H](c3ccccc3)O2)[C@H](Sc2ccccc2O)C1	-	57	-	-	-	-
COC(=O)NNC(=O)C(C)Oc1ccc(Cl)cc1Cl (centres undefined)	-	-	29.7	-	-	-
O=C(Nc1ccc(N2CCOCC2)cc1)c1csc([C@H]2C[C@H](O)[C@@H](CO)O2)n1	-	-	-	-	-	-
S=c1[nH]nc(-c2ccncc2)n1/N=C/c1cccc(Cl)c1	-	-	-	-	-	-
CN1CCN(NC(=O)c2cc(Br)ccc2Cl)CC1	-	-	-	-	27	-
COc1ccccc1C(=O)N1CCN(C(=O)[C@H]2O[C@@H](n3ccc(=O)[nH]c3=O)[C@H](O)[C@@H]2O)CC1	-	-	21	-	-	-
CC(=O)Nc1cccc(NC(=O)Cc2cccs2)c1	-	-	-	-	-	-
CCN(CC)C(=O)c1[nH]cnc1C(=O)NCC(=O)OCc1ccccc1	-	-	-	-	27	-
CCCc1c(C(=O)N/N=C/C(C)=C/c2ccco2)nnn1-c1nonc1N	-	-	-	-	-	-
O=C(O)CCCN1C(=O)C2C3CC(C2C1=O)C1C(c2ccccc2)c2sc(=O)n(-c4ccccc4)c2SC31 (centres undefined)	-	-	-	-	-	-
CCc1ccc(C(=O)Nc2ccc3c(c2)n(C)c(=O)n3C)cc1	23.6	-	-	-	-	-
CC(=O)c1c(C)[nH]c(C(=O)OCCCCN2C(=O)c3ccccc3C2=O)c1C	-	-	-	-	30.9	-
CCCCCCCNC(=O)CN1C(=O)CSc2ccc(S(=O)(=O)N3CCOCC3)cc21	-	-	-	-	30	-
Cc1cc(/C=C2/SC(=S)N(c3ccc([N+](=O)[O-])cc3)C2=O)c(C)n1-c1cccnc1	-	-	-	-	-	-
O=C(NCCc1ccc(F)cc1)C1CCCO1 (centres undefined)	-	-	-	-	-	-
COC(=O)c1cc2c(ccn2-c2ccc(F)cc2)n1C(C)C	34	-	-	-	-	-
Cc1ccc(C)c(NS(=O)(=O)c2c(C)nn(C)c2C)c1	-	-	-	-	-	-
COC(=O)c1ccc(/C(O)=C(\C#N)c2nc3ccccc3s2)cc1	-	-	-	-	-	-
CN(C)CCN(C(=O)C1CCN(S(=O)(=O)c2cccs2)CC1)c1nc2c(F)cccc2s1	-	-	-	-	-	-
Cn1c(-c2ccc3c(c2)OCO3)cnc1NCc1ccccc1	-	-	-	-	-	-
O=C1CCCN1c1ccc(S(=O)(=O)Nc2cccnc2)cc1	-	-	-	-	-	-
CCn1ncc(CN2CCCC(C(=O)c3cccc(OC(C)C)c3)C2)c1C (centres undefined)	-	37.8	-	-	29.2	-
SMILES	CHRM5 PAM	M4 antag	M4 PAM	CHRM5 agonist	M5 antag	M4 ag
COc1ccc(-n2c(CSc3nc(C)cc(C)n3)nnc2SCC(=O)Nc2nccs2)cc1	-	-	-	-	-	-
CC(=O)Nc1ccc(-c2ccnc3c2CC(C)(C(=O)Nc2cccc(Oc4ccccc4)c2)O3)cc1 (centres undefined)	-	-	-	-	-	-
CCCCc1ccc(NC(=O)C(=O)NCCN2CCN(C(=O)c3ccc([N+](=O)[O-])cc3)CC2)cc1	-	-	-	-	-	-
CCOC(=O)N1CCN(C(=O)c2cc(OC)cc(OC)c2)CC1	-	-	-	-	-	-
c1ccc(CNc2nc(NCCc3ccncc3)c3sccc3n2)cc1	-	100.2	-	95.8	98.5	154.7
Cc1ccc(C2/C(=C(\O)c3c(C)nc4c(C)cccn34)C(=O)C(=O)N2CCN(C)C)o1 (centres undefined)	-	-	-	-	-	-
Cc1ccc(C(C)NC(=O)/C(C#N)=C\c2c(C)[nH]c3ccccc23)cc1 (centres undefined)	-	-	-	27.0	-	-
COc1ccc(N2CCN(C(=O)COC(=O)/C=C/c3ccc(OC(F)F)cc3)CC2)cc1	-	-	23	-	-	-
CN(C)CCCN(C(=O)CCc1ccccc1)c1nc2ccc(Br)cc2s1	-	53	-	-	-	34
CCCCCN1CC(=O)N2[C@@H](Cc3c([nH]c4ccccc34)C2(C)C)C1=O	-	-	-	-	-	-
CCN1C(=O)[C@H]2[C@@H](c3ccc(-c4ccccc4)cc3)N3CCCC[C@@]3(C(=O)OC)[C@H]2C1=O	-	-	24.2	-	-	-
Cc1ccc(C)c(N2CCN(S(=O)(=O)c3ccc4c(c3)NC(=O)CC(=O)N4)CC2)c1	-	88	-	-	-	-
COC(=O)Cc1[nH]c(=S)[nH]c1C(=O)OC	-	-	33	-	-	-
CC(C)N1CCN(C(=O)C2CCC(=O)N(CCc3cccc(F)c3)C2)CC1 (centres undefined)	-	-	-	-	-	-
CC(=O)OCC(=O)[C@@]1(O)CC[C@H]2[C@@H]3CCC4=CC(=O)C=C[C@]4(C)[C@@]3(Cl)[C@@H](Cl)C[C@@]21C	-	-	-	43.2	-	-
Cc1cccc(C)c1-n1nnnc1C(c1ccccc1)N1CCN(C/C=C/c2ccccc2)CC1 (centres undefined)	-	-	-	-	31	-
NC(N)=N/N=C(\N=Nc1ccccc1)c1ccc(Cl)cc1	-	-	-	-	-	-
c1ccc(COc2ccc(OCCCN3CCCC3)cc2)cc1	-	-	-	-	-	-
CS(=O)(=O)c1ccc2nc(NC(=O)Nc3ccc(Cl)c(Cl)c3)sc2c1	-	-	-	-	-	-
COc1ccc(CCNC(=O)CC(C)S(=O)(=O)c2ccc3c(c2)NC(=O)CO3)cc1OC (centres undefined)	-	-	-	-	-	-
O=C1NC(=Nc2cccnc2)S/C1=C/c1ccc(F)cc1	-	-	16	-	-	-
O=C(CSc1nc(C(F)(F)F)cc(=O)[nH]1)Nc1ccc2c(c1)OCCO2	-	-	-	-	-	-
O=c1[nH]n(-c2ccccc2)c(=O)cc1Cl	-	-	-	-	-	-
